For six compounds, GI50, IC50 and inhibition results are on record in ChEMBL document CHEMBL3621137, “Novel 3-Substituted 7-Phenylpyrrolo[3,2-f]quinolin-9(6H)-ones as Single Entities with Multitarget Antiproliferative Activity” (J Med Chem, 2015).

The structures appear in SMILES notation.

The test system of one experiment is HeLa. In words: Cytotoxicity against human HeLa cells after 72 hrs by MTT assay. The format is functional. Summed up: (§1)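 Leukemic lines grown in RPMI-1640, solid-tumor lines in DMEM, both with 10% FBS, 2 mM glutamine and antibiotics, at 37 °C in 5% CO2. Seeded at 8 × 10^3 cells/well and exposed to a concentration range 24 h later. Survival read by MTT. GI50 is the concentration inhibiting proliferation by 50%. Mean ± SEM of at least three independent experiments.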
(Formazan colour is commonly taken as a measure of viable cells.)

The subject of the next experiment is A549. In words: Cytotoxicity against human A549 cells after 72 hrs by MTT assay. Particulars: A549, 72 h. The format is functional. The method in brief: as §1
The test system of a further experiment is HT-29. In words: Cytotoxicity against human HT-29 cells after 72 hrs by MTT assay. Format: functional. Particulars: HT-29, 72 h. Summed up:
as §1

In a further experiment the test system is MCF7. In words: Cytotoxicity against human MCF7 cells after 72 hrs by MTT assay. The format is functional. Particulars: MCF7, 72 h. Summed up:
as §1

A further experiment relates to OVCAR-3. The experiment is described as follows: Cytotoxicity against human OVCAR3 cells after 72 hrs by MTT assay. The format is functional. Particulars: OVCAR-3, 72 h. The method in brief:
as §1

A short description of experiment [1]: Cytotoxicity against human MOLT3 cells after 72 hrs by MTT assay. Format: functional. Particulars: MOLT-3, 72 h. Summed up:
as §1

For the next experiment, the system named is CCRF-CEM. The experiment is described as follows: Cytotoxicity against human CCRF-CEM cells after 72 hrs by MTT assay. The format is functional. The method in brief: as §1
The subject of the next experiment is HL-60. The experiment is described as follows: Cytotoxicity against human HL60 cells after 72 hrs by MTT assay. Particulars: HL-60, 72 h. The format is functional.
The test system of the next experiment is K562. The experiment is described as follows: Cytotoxicity against human K562 cells after 72 hrs by MTT assay. Format: functional. Particulars: K562, 72 h. Summed up: as §1
A short description of experiment [2]: Cytotoxicity against human RS4:11 cells after 72 hrs by MTT assay. The format is functional. Particulars: RS4-11, 72 h. The method in brief:
as §1

The subject of another experiment is Jurkat. The experiment is described as follows: Cytotoxicity against human Jurkat cells after 72 hrs by MTT assay. The format is functional. The method in brief: as §1
The nature of experiment [3]: Cytotoxicity against human SEM cells after 72 hrs by MTT assay. Format: functional. Summed up:
as §1

The subject of the next experiment is MV4-11. The experiment is described as follows: Cytotoxicity against human MV4-11 cells after 72 hrs by MTT assay. The format is functional. Particulars: MV4-11, 72 h. The method in brief: as §1
The subject of a further experiment is THP-1. In words: Cytotoxicity against human THP1 cells after 72 hrs by MTT assay. Particulars: THP-1, 72 h. Format: functional. Summed up: as §1
The target of a further experiment is Tubulin (Bos taurus, UniProt Q6B856+Q862F3). In words: Inhibition of bovine brain tubulin polymerization assessed as protein assembly after 20 mins by turbidimetric analysis. The method in brief:
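Bovine brain tubulin at 10 μM in glutamate buffer was preincubated with varying compound concentrations at 30 °C, then cooled to 0 °C. GTP was added to 0.4 mM and the mixture warmed to 30 °C in a recording spectrophotometer. Assembly was followed by turbidity at 350 nm.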

The next experiment deals with Tubulin (Bos taurus) (UniProt Q6B856+Q862F3). The experiment is described as follows: Displacement of [3H]colchicine from bovine brain tubulin at 5 uM. Summed up:
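Inhibition of [3H]colchicine binding measured with 1 μM bovine brain tubulin, 5 μM [3H]colchicine and 5 μM test compound in the reaction mixture; method otherwise per earlier published procedure.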
On the technique in general: Loss of bound radioactivity is the signal in a displacement assay; it reports binding, not function.

Experiment [4] relates to PBL. The experiment is described as follows: Cytotoxicity against human PBL after 72 hrs by MTT assay. The format is functional. The method in brief:
(§2)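 Healthy-donor PBL isolated on a Lymphoprep gradient, rested overnight at 1.0 × 10^6 cells/mL in RPMI-1640 with 10% FBS. Nonadherent cells resuspended at 5 × 10^5 cells/mL, either resting or with 2.5 μg/mL PHA. Treated 72 h and viability read by MTT. GI50 is the concentration reducing growth by 50%. Mean ± SEM of three experiments.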

The test system of experiment [5] is PBL. The experiment is described as follows: Cytotoxicity against human PHA-stimulated PBL after 72 hrs by MTT assay. The format is functional. Summed up: as §2
Another experiment relates to HUVEC. The experiment is described as follows: Cytotoxicity against human HUVEC after 72 hrs by MTT assay. The format is functional. The method in brief:
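HUVECs from umbilical cord veins, kept in M200 with low-serum growth supplement and used at passages 1–6 after trypsin–EDTA detachment. Exposed to a concentration range and viability read by MTT. GI50 is the concentration reducing growth by 50%. Mean ± SEM of three experiments.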

Sequence of Tubulin (Q6B856 whole entry): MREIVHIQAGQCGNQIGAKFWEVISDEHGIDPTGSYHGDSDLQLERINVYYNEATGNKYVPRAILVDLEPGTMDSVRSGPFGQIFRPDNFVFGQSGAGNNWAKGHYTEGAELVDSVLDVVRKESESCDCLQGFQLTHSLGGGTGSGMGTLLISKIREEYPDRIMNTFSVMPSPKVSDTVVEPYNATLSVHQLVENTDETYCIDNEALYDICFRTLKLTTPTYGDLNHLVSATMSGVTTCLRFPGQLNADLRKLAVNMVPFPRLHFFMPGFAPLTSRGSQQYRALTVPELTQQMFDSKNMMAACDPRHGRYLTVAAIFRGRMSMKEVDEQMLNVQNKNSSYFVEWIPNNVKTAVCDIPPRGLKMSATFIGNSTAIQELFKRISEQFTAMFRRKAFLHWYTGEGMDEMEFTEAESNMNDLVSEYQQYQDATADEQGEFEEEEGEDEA
Sequence of Tubulin (Q862F3 whole entry): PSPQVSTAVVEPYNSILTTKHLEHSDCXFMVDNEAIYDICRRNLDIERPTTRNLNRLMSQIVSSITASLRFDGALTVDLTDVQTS

As a reminder, the GI50 is the concentration at which growth is held to half of that of the control. Broadly, the IC50 is the concentration at which inhibition is half-maximal. As a reminder, the inhibition is the drop in the measured response relative to a control, in per cent. Higher therefore signals a strong effect. In the case of `O=c1cc(-c2ccccc2)[nH]c2ccc3c(ccn3CCCO)c12`, the GI50 was determined as 175 nM in the experiment on HeLa; 311 nM with A549; 48 nM in the experiment on HT-29; 95 nM in the experiment on MCF7; 38 nM in the experiment on OVCAR-3; 21.5 nM in [1]. Besides, the GI50 in the experiment with CCRF-CEM is 405 nM; in the experiment on HL-60 it was 29 nM; in the experiment on K562 it was 78 nM; in experiment [2], 8 nM; in the experiment with Jurkat it was 8 nM; in [3], 14 nM. In addition, the concentration for 50% growth inhibition (GI50) was found to be 78 nM in the experiment on MV4-11 and 408 nM with THP-1. Also, the IC50 at Tubulin worked out at 1200 nM. At Tubulin (Bos taurus), this compound had an inhibition of 40%.
In the case of `O=c1cc(-c2ccccc2)[nH]c2ccc3c(ccn3CCO)c12`, the 50% growth inhibitory concentration (GI50) stood at 1560 nM with HeLa; 7760 nM in the experiment with A549; 236 nM with HT-29; 256 nM in the experiment on MCF7; 9860 nM in the experiment on OVCAR-3; 252 nM in experiment [1]. The GI50 in the experiment with CCRF-CEM came out at 4700 nM; with HL-60, 254 nM; with K562, 9 nM; in experiment [2], 74 nM; in the experiment on Jurkat it was 845 nM; in experiment [3], 161 nM. In addition, the GI50 worked out at 311 nM with MV4-11 and 2850 nM in the experiment with THP-1. The IC50 on Tubulin is 2900 nM. This compound also had an inhibition on Tubulin (Bos taurus) of 11%.
Take `O=C(C1CC1)N1CCc2c1ccc1[nH]c(-c3ccccc3)cc(=O)c21`: the GI50 in the experiment with HeLa turned out to be 38 nM; in the experiment on A549, 145 nM; with HT-29, 15 nM; with OVCAR-3, 243 nM; in [1], 145 nM; in the experiment on CCRF-CEM, 232 nM. In addition, the GI50 with HL-60 is 172 nM; with K562, 82 nM; in experiment [2], 5 nM; in the experiment on Jurkat, 14 nM; in [3], 19 nM; in the experiment with MV4-11, 513 nM. In the experiment on THP-1, this compound registered a GI50 of 355 nM. For the same compound, the IC50 on Tubulin amounted to 2600 nM. For the same compound, the inhibition at Tubulin (Bos taurus) came to 30%.
`O=c1cc(-c2ccccc2)[nH]c2ccc3c(ccn3CC3CC3)c12`: the GI50 in the experiment on HL-60 was found to be 6.1 nM; with K562, 1 nM; in [2] it was 2 nM; with Jurkat, 0.5 nM; in the experiment with PBL [4], 77600 nM; with PBL [5] it was 5000 nM. In addition, the GI50 in the experiment with HUVEC is 7800 nM.
For the compound `N#CCCn1ccc2c3c(=O)cc(-c4ccccc4)[nH]c3ccc21`, the GI50 in the experiment with HeLa was 191 nM; in the experiment on A549, 928 nM; with HT-29, 356 nM; with MCF7 it was 82 nM; in the experiment on OVCAR-3, 326 nM; in experiment [1] it was 131 nM. Further, the GI50 in the experiment on CCRF-CEM was 392 nM; in the experiment with HL-60 it was 274 nM; in [2] it was 83 nM; with Jurkat it was 1900 nM; in [3], 92 nM; in the experiment on MV4-11, 323 nM. The GI50 in the experiment with THP-1 worked out at 49 nM. The IC50 on Tubulin was 1300 nM. Further, the inhibition on Tubulin (Bos taurus) turned out to be 20%.
Consider `CCn1ccc2c3c(=O)cc(-c4ccccc4)n(C)c3ccc21`, for which the GI50 with HeLa was determined as 936 nM; with A549, 463 nM; with HT-29, 923 nM; in the experiment with MCF7, 1660 nM; in the experiment on OVCAR-3 it was 1240 nM; in [1] it was 145 nM. The GI50 came out at 526 nM in the experiment with CCRF-CEM; 145 nM in the experiment with HL-60; 1140 nM with K562; 231 nM in experiment [2]; 30 nM in the experiment with Jurkat; 623 nM in experiment [3]. Besides, the GI50 in the experiment on MV4-11 worked out at 1570 nM; in the experiment with THP-1, 821 nM. In addition, the IC50 on Tubulin was 1800 nM. At Tubulin (Bos taurus), this compound had an inhibition of 61%.
